Columns and labels:
Assay type in all cases: functional
HOP-92 = experiment: Cytotoxicity against human HOP92 cells assessed as growth inhibition at 10 uM after 48 hrs by sulphorhodamine B assay; conditions: HOP-92, 48 h, read-out: GI
In short: (§1)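 NCI-60 one-dose screen per the NCI Drug Evaluation Branch protocol. Cells given a single 10 µM concentration with 48 h continuous exposure. Growth estimated by sulphorhodamine B protein assay. Result expressed as percentage growth inhibition relative to untreated growth.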

NCI-H23 = experiment: Cytotoxicity against human NCI-H23 cells assessed as growth inhibition at 10 uM after 48 hrs by sulphorhodamine B assay; conditions: NCI-H23, 48 h, read-out: GI; in short: as §1
[1] = Cytotoxicity against human EKVX cells assessed as growth inhibition at 10 uM after 48 hrs by sulphorhodamine B assay; conditions: read-out: GI; in short: as §1
A549 = experiment: Cytotoxicity against human A549 cells assessed as growth inhibition at 10 uM after 48 hrs by sulphorhodamine B assay; conditions: A549, 48 h, read-out: GI; in short: as §1
NCI/ADR-RES = experiment: Cytotoxicity against human NCI/ADR-RES cells assessed as growth inhibition at 10 uM after 48 hrs by sulphorhodamine B assay; conditions: read-out: GI; in short: as §1
SNB-75 = experiment: Cytotoxicity against human SNB75 cells assessed as growth inhibition at 10 uM after 48 hrs by sulphorhodamine B assay; conditions: SNB-75, 48 h, read-out: GI; in short: as §1
U-251 = experiment: Cytotoxicity against human U251 cells assessed as growth inhibition at 10 uM after 48 hrs by sulphorhodamine B assay; conditions: U-251, 48 h, read-out: GI; in short: as §1
SNB-19 = experiment: Cytotoxicity against human SNB19 cells assessed as growth inhibition at 10 uM after 48 hrs by sulphorhodamine B assay; conditions: SNB-19, 48 h, read-out: GI; in short: as §1
SF-295 = experiment: Cytotoxicity against human SF295 cells assessed as growth inhibition at 10 uM after 48 hrs by sulphorhodamine B assay; conditions: SF-295, 48 h, read-out: GI; in short: as §1
DU-145 = experiment: Cytotoxicity against human DU145 cells assessed as growth inhibition at 10 uM after 48 hrs by sulphorhodamine B assay; conditions: DU-145, 48 h, read-out: GI; in short: as §1
SF-268 = experiment: Cytotoxicity against human SF268 cells assessed as growth inhibition at 10 uM after 48 hrs by sulphorhodamine B assay; conditions: SF-268, 48 h, read-out: GI; in short: as §1
PC-3 = experiment: Cytotoxicity against human PC3 cells assessed as growth inhibition at 10 uM after 48 hrs by sulphorhodamine B assay; conditions: PC-3, 48 h, read-out: GI; in short: as §1
UACC-62 = experiment: Cytotoxicity against human UACC62 cells assessed as growth inhibition at 10 uM after 48 hrs by sulphorhodamine B assay; conditions: UACC-62, 48 h, read-out: GI; in short: as §1
SK-MEL-2 = experiment: Cytotoxicity against human SK-MEL-2 cells assessed as growth inhibition at 10 uM after 48 hrs by sulphorhodamine B assay; conditions: SK-MEL-2, 48 h, read-out: GI; in short: as §1
SK-MEL-5 = experiment: Cytotoxicity against human SK-MEL-5 cells assessed as growth inhibition at 10 uM after 48 hrs by sulphorhodamine B assay; conditions: SK-MEL-5, 48 h, read-out: GI; in short: as §1
M14 = experiment: Cytotoxicity against human M14 cells assessed as growth inhibition at 10 uM after 48 hrs by sulphorhodamine B assay; conditions: M14, 48 h, read-out: GI; in short: as §1
LOX IMVI = experiment: Cytotoxicity against human LOXIMVI cells assessed as growth inhibition at 10 uM after 48 hrs by sulphorhodamine B assay; conditions: read-out: GI; in short: as §1
UO-31 = experiment: Cytotoxicity against human UO31 cells assessed as growth inhibition at 10 uM after 48 hrs by sulphorhodamine B assay; conditions: UO-31, 48 h, read-out: GI; in short: as §1
CAKI-1 = experiment: Cytotoxicity against human Caki1 cells assessed as growth inhibition at 10 uM after 48 hrs by sulphorhodamine B assay; conditions: CAKI-1, 48 h, read-out: GI; in short: as §1
RXF 393 = experiment: Cytotoxicity against human RXF393 cells assessed as growth inhibition at 10 uM after 48 hrs by sulphorhodamine B assay; conditions: RXF 393, 48 h, read-out: GI; in short: as §1
ACHN = experiment: Cytotoxicity against human ACHN cells assessed as growth inhibition at 10 uM after 48 hrs by sulphorhodamine B assay; conditions: read-out: GI; in short: as §1
SR = experiment: Cytotoxicity against human SR cells assessed as growth inhibition at 10 uM after 48 hrs by sulphorhodamine B assay; conditions: read-out: GI; in short: as §1
A498 = experiment: Cytotoxicity against human A498 cells assessed as growth inhibition at 10 uM after 48 hrs by sulphorhodamine B assay; conditions: A498, 48 h, read-out: GI; in short: as §1
RPMI-8226 = experiment: Cytotoxicity against human RPMI8226 cells assessed as growth inhibition at 10 uM after 48 hrs by sulphorhodamine B assay; conditions: RPMI-8226, 48 h, read-out: GI; in short: as §1
MOLT-4 = experiment: Cytotoxicity against human MOLT4 cells assessed as growth inhibition at 10 uM after 48 hrs by sulphorhodamine B assay; conditions: MOLT-4, 48 h, read-out: GI; in short: as §1
K562 = experiment: Cytotoxicity against human K562 cells assessed as growth inhibition at 10 uM after 48 hrs by sulphorhodamine B assay; conditions: K562, 48 h, read-out: GI; in short: as §1
HL-60(TB) = experiment: Cytotoxicity against human HL-60(TB) cells assessed as growth inhibition at 10 uM after 48 hrs by sulphorhodamine B assay; conditions: HL-60, 48 h, read-out: GI
In short: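 NCI-60 one-dose primary screen run to the Drug Evaluation Branch protocol. Cells are exposed to a single 10 µM concentration for 48 h continuously, and growth is read by SRB protein assay. Data are reported as percent growth of treated cells, expressed as % growth inhibition.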

SK-OV-3 = experiment: Cytotoxicity against human SKOV3 cells assessed as growth inhibition at 10 uM after 48 hrs by sulphorhodamine B assay; conditions: SK-OV-3, 48 h, read-out: GI; in short: as §1
CCRF-CEM = experiment: Cytotoxicity against human CCRF-CEM cells assessed as growth inhibition at 10 uM after 48 hrs by sulphorhodamine B assay; conditions: read-out: GI; in short: as §1
OVCAR-5 = experiment: Cytotoxicity against human OVCAR5 cells assessed as growth inhibition at 10 uM after 48 hrs by sulphorhodamine B assay; conditions: OVCAR-5, 48 h, read-out: GI; in short: as §1
OVCAR-4 = experiment: Cytotoxicity against human OVCAR4 cells assessed as growth inhibition at 10 uM after 48 hrs by sulphorhodamine B assay; conditions: OVCAR-4, 48 h, read-out: GI; in short: as §1
IGROV-1 = experiment: Cytotoxicity against human IGROV1 cells assessed as growth inhibition at 10 uM after 48 hrs by sulphorhodamine B assay; conditions: IGROV-1, 48 h, read-out: GI; in short: as §1
T47D = experiment: Cytotoxicity against human T47D cells assessed as growth inhibition at 10 uM after 48 hrs by sulphorhodamine B assay; conditions: read-out: GI; in short: as §1
Hs-578T = experiment: Cytotoxicity against human Hs578T cells assessed as growth inhibition at 10 uM after 48 hrs by sulphorhodamine B assay; conditions: read-out: GI; in short: as §1
NCI-H522 = experiment: Cytotoxicity against human NCI-H522 cells assessed as growth inhibition at 10 uM after 48 hrs by sulphorhodamine B assay; conditions: NCI-H522, 48 h, read-out: GI; in short: as §1
HT-29 = experiment: Cytotoxicity against human HT-29 cells assessed as growth inhibition at 10 uM after 48 hrs by sulphorhodamine B assay; conditions: HT-29, 48 h, read-out: GI; in short: as §1
MCF7 = experiment: Cytotoxicity against human MCF7 cells assessed as growth inhibition at 10 uM after 48 hrs by sulphorhodamine B assay; conditions: MCF7, 48 h, read-out: GI; in short: as §1
MDA-MB-435 = experiment: Cytotoxicity against human MDA-MB-435 cells assessed as growth inhibition at 10 uM after 48 hrs by sulphorhodamine B assay; conditions: MDA-MB-435, 48 h, read-out: GI; in short: as §1
HCT-15 = experiment: Cytotoxicity against human HCT15 cells assessed as growth inhibition at 10 uM after 48 hrs by sulphorhodamine B assay; conditions: HCT-15, 48 h, read-out: GI; in short: as §1
MDA-MB-468 = experiment: Cytotoxicity against human MDA-MB-468 cells assessed as growth inhibition at 10 uM after 48 hrs by sulphorhodamine B assay; conditions: MDA-MB-468, 48 h, read-out: GI; in short: as §1
HCT-116 = experiment: Cytotoxicity against human HCT116 cells assessed as growth inhibition at 10 uM after 48 hrs by sulphorhodamine B assay; conditions: HCT-116, 48 h, read-out: GI; in short: as §1

COc1ccc(-c2c3c(nc4ncn5ncnc5c24)C(C)CCC3)cc1 (stereo unspecified)
inhibition of growth at 10 µM (HOP-92): < 10% | inhibition of growth at 10 µM (NCI-H23): < 10% | inhibition of growth at 10 µM [1]: < 10% | inhibition of growth at 10 µM (A549): < 10% | inhibition of growth at 10 µM (NCI/ADR-RES): < 10% | inhibition of growth at 10 µM (SNB-75): < 10% | inhibition of growth at 10 µM (U-251): < 10% | inhibition of growth at 10 µM (SNB-19): < 10% | inhibition of growth at 10 µM (SF-295): < 10% | inhibition of growth at 10 µM (DU-145): < 10% | inhibition of growth at 10 µM (SF-268): < 10% | inhibition of growth at 10 µM (PC-3): 13% | inhibition of growth at 10 µM (UACC-62): 18.3% | inhibition of growth at 10 µM (SK-MEL-2): < 10% | inhibition of growth at 10 µM (SK-MEL-5): < 10% | inhibition of growth at 10 µM (M14): < 10% | inhibition of growth at 10 µM (LOX IMVI): 15% | inhibition of growth at 10 µM (UO-31): < 10% | inhibition of growth at 10 µM (CAKI-1): < 10% | inhibition of growth at 10 µM (RXF 393): < 10% | inhibition of growth at 10 µM (ACHN): < 10% | inhibition of growth at 10 µM (SR): 17.8% | inhibition of growth at 10 µM (A498): 13.5% | inhibition of growth at 10 µM (RPMI-8226): 31% | inhibition of growth at 10 µM (MOLT-4): 19% | inhibition of growth at 10 µM (K562): < 10% | inhibition of growth at 10 µM (HL-60(TB)): < 10% | inhibition of growth at 10 µM (SK-OV-3): < 10% | inhibition of growth at 10 µM (CCRF-CEM): < 10% | inhibition of growth at 10 µM (OVCAR-5): < 10% | inhibition of growth at 10 µM (OVCAR-4): < 10% | inhibition of growth at 10 µM (IGROV-1): 10.6% | inhibition of growth at 10 µM (T47D): < 10% | inhibition of growth at 10 µM (Hs-578T): < 10% | inhibition of growth at 10 µM (NCI-H522): < 10% | inhibition of growth at 10 µM (HT-29): < 10% | inhibition of growth at 10 µM (MCF7): < 10% | inhibition of growth at 10 µM (MDA-MB-435): < 10% | inhibition of growth at 10 µM (HCT-15): < 10% | inhibition of growth at 10 µM (MDA-MB-468): < 10% | inhibition of growth at 10 µM (HCT-116): < 10%

Reference: ChEMBL document CHEMBL2375313, “Synthesis, in vitro antitumor evaluation and DNA-binding study of novel tetrahydroquinolines and some derived tricyclic and tetracyclic ring systems” (Eur J Med Chem, 2013)
